Tests used:
Candida albicans [1] = test: Synergistic antifungal activity against Candida albicans ATCC 90028 at 5 ug/ml after 48 hrs in presence of 80 ug/ml fluconazol by checkerboard assay relative to control; type: functional
Outline: (§1)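 Checkerboard in C. albicans ATCC 90028, inoculum prepared per CLSI M27-A3 in RPMI. Fluconazole serially diluted 80-1.25 µg/mL across the plate against the partner compound at 80-1.25 µg/mL final. Incubated 48 h at 35°C. Metabolic activity read by XTT reduction at 475 nm (660 nm reference), given as % of the untreated growth control.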

Candida albicans [2] = test: Antifungal activity against Candida albicans ATCC 90028 at 0.125 ug/ml after 48 hrs relative to control; type: functional
Outline: (§2)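 Planktonic broth microdilution per M27-A3 in MOPS-buffered RPMI 1640 (pH 7.0), final inoculum 1.8×10^3 cells/mL, compounds 0.0313–16 µg/mL from 1600 µg/mL stocks in ethanol or DMSO. Incubated at 35°C without agitation; OD405 read at 18 and 48 h. % inhibition was derived from test, sterility (no inoculum) and solvent growth-control wells. Amphotericin B at 0.5 µg/mL served as the 100% control.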

Candida albicans [3] = test: Antifungal activity against Candida albicans ATCC 90028 assessed as inhibition of metabolic activity at 1.25 ug/ml after 48 hrs in presence of 5 ug/ml fluconazol by XTT assay relative to control; type: functional; conditions: values are per cent of control
Outline: (§3)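 Checkerboard against strain ATCC 90028, inoculum per M27-A3: fluconazole 80-1.25 µg/mL on one axis, tetrazole 80-1.25 µg/mL on the other. Plates at 35°C for 48 h, then XTT metabolic reduction read at 475 nm (660 nm reference). Activity is the drop in mean absorbance against untreated growth control. FICs and their summed FIC index are taken at 50% reduction in metabolic activity.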

Candida albicans [4] = test: Antifungal activity against Candida albicans ATCC 90028 at 2 ug/ml after 48 hrs relative to control; type: functional; outline: as §2
Candida albicans [5] = test: Antifungal activity against Candida albicans ATCC 90028 at 8 ug/ml after 48 hrs relative to control; type: functional; outline: as §2
Candida albicans [6] = test: Antifungal activity against Candida albicans ATCC 90028 assessed as metabolic activity at 10 ug/ml after 48 hrs in presence of 40 ug/ml fluconazol by XTT assay relative to control
Candida albicans [7] = test: Synergistic antifungal activity against Candida albicans ATCC 90028 at 10 ug/ml after 48 hrs in presence of 5 ug/ml fluconazol by checkerboard assay relative to control; type: functional
Outline: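 Checkerboard per M27-A3 against ATCC 90028: fluconazole at 80–1.25 µg/mL horizontally and partner compound at 80–1.25 µg/mL vertically, 100 µL yeast inoculum per well, 35°C for 48 h. After 48 h, metabolic activity was measured by XTT reduction at 475 nm (660 nm reference) relative to untreated growth control. FIC index is the sum of the FICs; <1 was defined as synergism and >1 as antagonism.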

Caco-2 = test: Cytotoxicity against human Caco2 cells assessed as reduction in cell viability at 0.0313 ug/ml after 18 hrs by XTT assay ralative to control; type: cell-based; conditions: caco-2, 18 h
Outline: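 Caco-2 cells were exposed to compound at 256, 16 or 0.0313 µg/mL for 18 h, then given XTT reagent for 4–6 h. Absorbance was read at 475 nm with a 660 nm reference, and viability and toxicity were expressed as %. CC50 was taken as the concentration giving 50% viability loss. Means ± SD of three independent experiments, samples in duplicate.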

Candida albicans [8] = test: Synergistic antifungal activity against Candida albicans ATCC 90028 at 20 ug/ml after 48 hrs in presence of 40 ug/ml fluconazol by checkerboard assay relative to control; type: functional; outline: as §1
Candida albicans [9] = test: Antifungal activity against Candida albicans ATCC 90028 assessed as inhibition of metabolic activity at 10 ug/ml after 48 hrs in presence of 5 ug/ml fluconazol by XTT assay relative to control; type: functional; conditions: values are per cent of control; outline: as §3
Candida albicans [10] = test: Antifungal activity against Candida albicans ATCC 90028 at 4 ug/ml after 48 hrs relative to control; type: functional; outline: as §2
Candida albicans [11] = test: Antifungal activity against Candida albicans ATCC 90028 assessed as metabolic activity at 40 ug/ml after 48 hrs in presence of 5 ug/ml fluconazol by XTT assay relative to control
Candida albicans [12] = test: Synergistic antifungal activity against Candida albicans ATCC 90028 at 2.5 ug/ml after 48 hrs in presence of 1.25 ug/ml fluconazol by checkerboard assay relative to control; type: functional
Outline: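 Checkerboard microdilution (M27-A3) on C. albicans ATCC 90028 in RPMI 1640: fluconazole (80-1.25 µg/mL) crossed with tetrazole (80-1.25 µg/mL final), incubated at 35°C for 48 h. Growth by OD405 at 18 and 48 h, endpoint taken as 100% inhibition. FIC index = sum of the two agents' FICs; <1 synergism, >1 antagonism.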

Candida albicans [13] = test: Antifungal activity against Candida albicans ATCC 90028 assessed as inhibition of metabolic activity at 1.25 ug/ml after 48 hrs in presence of 2.5 ug/ml fluconazol by XTT assay relative to control; type: functional; conditions: values are per cent of control
Outline: (§4)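 C. albicans ATCC 90028 in checkerboard: fluconazole serial dilutions (80-1.25 µg/mL) crossed with tetrazole (80-1.25 µg/mL final), M27-A3 inoculum in RPMI 1640, 35°C for 48 h. Metabolic activity measured by XTT reduction, read at 475 nm (660 nm reference). Activity expressed relative to untreated growth control absorbance.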

Candida albicans [14] = test: Antifungal activity against Candida albicans ATCC 90028 assessed as inhibition of metabolic activity at 2.5 ug/ml after 48 hrs in presence of 20 ug/ml fluconazol by XTT assay relative to control; type: functional; conditions: values are per cent of control; outline: as §4
Candida albicans [15] = test: Synergistic antifungal activity against Candida albicans ATCC 90028 at 20 ug/ml after 48 hrs in presence of 1.25 ug/ml fluconazol by checkerboard assay relative to control; type: functional; outline: as §1
Candida albicans [16] = test: Synergistic antifungal activity against Candida albicans ATCC 90028 at 20 ug/ml after 48 hrs in presence of 20 ug/ml fluconazol by checkerboard assay relative to control; type: functional; conditions: ATCC 90028, 48 h, read-out: GI; outline: as §1
Candida albicans [17] = test: Synergistic antifungal activity against Candida albicans ATCC 90028 at 80 ug/ml after 48 hrs in presence of 20 ug/ml fluconazol by checkerboard assay relative to control; type: functional; outline: as §1
Candida albicans [18] = test: Antifungal activity against Candida albicans ATCC 90028 at 16 ug/ml after 18 hrs relative to control; type: functional; outline: as §2
Candida albicans [19] = test: Antifungal activity against Candida albicans ATCC 90028 at 0.25 ug/ml after 18 hrs relative to control; type: functional
Outline: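 Fluconazole (water stock, diluted in RPMI 1640) tested by CLSI M27-A3 broth microdilution against C. albicans ATCC 90028. Inoculum 1.8×10^3 cells/mL in RPMI 1640 buffered with MOPS, pH 7.0. Incubation at 35°C without agitation, read at 18 and 48 h. Growth by OD405 and visually; inhibition % calculated against solvent growth-control wells after subtracting sterility-control wells.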

| Structure (SMILES) | growth inhibition (GI) (Candida albicans [1]) [%] | Activity (Candida albicans [2]) [%] | residual activity (Candida albicans [3]) [%] | Activity (Candida albicans [4]) [%] | Activity (Candida albicans [5]) [%] | Metabolic activity (Candida albicans [6]) [%] | growth inhibition (GI) (Candida albicans [7]) [%] | Activity (Caco-2) [%] | growth inhibition (GI) (Candida albicans [8]) [%] | residual activity (Candida albicans [9]) [%] | Activity (Candida albicans [10]) [%] | Metabolic activity (Candida albicans [11]) [%] | growth inhibition (GI) (Candida albicans [12]) [%] | residual activity (Candida albicans [13]) [%] | residual activity (Candida albicans [14]) [%] | growth inhibition (GI) (Candida albicans [15]) [%] | inhibition of growth at 20 µg/mL (Candida albicans [16]) [%] | growth inhibition (GI) (Candida albicans [17]) [%] | Activity (Candida albicans [18]) [%] | Activity (Candida albicans [19]) [%] |
| --- | --- | --- | --- | --- | --- | --- | --- | --- | --- | --- | --- | --- | --- | --- | --- | --- | --- | --- | --- | --- |
| ClCCCn1nnnc1-c1ccccc1Cl | 99.34 | 99.43 | 100 | 99.14 | 99.06 | 100 | 98.9 | 0 | 99.34 | 100 | 99.41 | 100 | 100 | 71.55 | 68.53 | 100 | 99.7 | 99.74 | 99.62 | 99.96 |
| CCOC(=O)CCn1nnc(-c2ccccc2)n1 | 99.61 | 99.18 | 100 | 99.7 | 98.86 | 94.14 | 98.97 | 0 | 99.29 | 100 | 99.68 | 100 | 99.79 | 75.73 | 67.39 | 99.79 | 99.5 | 99.59 | 99.95 | 98.4 |
| Cc1ccc(-c2nnn(CCCN3CCOCC3)n2)cc1 | 99.47 | 98.96 | 100 | 98.3 | 99.39 | 100 | 98.12 | 18.76 | 98.99 | 100 | 99.45 | 100 | 98.95 | 100 | 86.25 | 98.75 | 99.1 | 99.71 | 99.87 | 98.25 |

Source: ChEMBL document CHEMBL4145471, “New 1,5 and 2,5-disubstituted tetrazoles-dependent activity towards surface barrier of Candida albicans” (Eur J Med Chem, 2018)
